Screening data as filed in PubChem BioAssay.
TRPC6 act – mouse TRPC6 channel activation; HEK293-TRPC6 membrane potential dye fluorescence; stronger effect = higher value; B-score at 10 µM; hit rate 0.13% among 310,000; Q61143;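 active = B-score of the integrated fluorescence ratio above library mean plus 3 SD, and starting fluorescence ratio within library mean plus 5 SD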;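 note: higher score means more depolarization so channel activation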
TRPC6 inhibitor – blocks the mouse TRPC6 cation channel; HEK293-TRPC6, membrane potential dye, ACh-evoked depolarization; stronger effect = lower value; B-score at 10 µM; hit rate 1.1% among 310,000;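 active = B-score under library mean minus 3 SD, initial fluorescence not abnormally high, positive integrated signal ratio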;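 note: B-score derived from integrated fluorescence ratio over the kinetic read; more negative B-score means stronger inhibition of depolarization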
TRPC4 potent – allosterically enhances the mouse TRPC4 cation channel; Q9QUQ5; HEK293 TRPC4beta/mu-opioid, DAMGO EC20, Fluo-4 Ca2+ flux; stronger effect = higher value; B-score at 10 µM; hit rate 0.42% among 310,000; AID 2227;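 active = B-score of calcium response area above 5 SD of library B-scores, with initial fluorescence ratio within 5 SD of library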;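 note: B-score of integrated fluorescence ratio over time as area under calcium response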
Target sequence (Q9QUQ5 whole entry, looked up): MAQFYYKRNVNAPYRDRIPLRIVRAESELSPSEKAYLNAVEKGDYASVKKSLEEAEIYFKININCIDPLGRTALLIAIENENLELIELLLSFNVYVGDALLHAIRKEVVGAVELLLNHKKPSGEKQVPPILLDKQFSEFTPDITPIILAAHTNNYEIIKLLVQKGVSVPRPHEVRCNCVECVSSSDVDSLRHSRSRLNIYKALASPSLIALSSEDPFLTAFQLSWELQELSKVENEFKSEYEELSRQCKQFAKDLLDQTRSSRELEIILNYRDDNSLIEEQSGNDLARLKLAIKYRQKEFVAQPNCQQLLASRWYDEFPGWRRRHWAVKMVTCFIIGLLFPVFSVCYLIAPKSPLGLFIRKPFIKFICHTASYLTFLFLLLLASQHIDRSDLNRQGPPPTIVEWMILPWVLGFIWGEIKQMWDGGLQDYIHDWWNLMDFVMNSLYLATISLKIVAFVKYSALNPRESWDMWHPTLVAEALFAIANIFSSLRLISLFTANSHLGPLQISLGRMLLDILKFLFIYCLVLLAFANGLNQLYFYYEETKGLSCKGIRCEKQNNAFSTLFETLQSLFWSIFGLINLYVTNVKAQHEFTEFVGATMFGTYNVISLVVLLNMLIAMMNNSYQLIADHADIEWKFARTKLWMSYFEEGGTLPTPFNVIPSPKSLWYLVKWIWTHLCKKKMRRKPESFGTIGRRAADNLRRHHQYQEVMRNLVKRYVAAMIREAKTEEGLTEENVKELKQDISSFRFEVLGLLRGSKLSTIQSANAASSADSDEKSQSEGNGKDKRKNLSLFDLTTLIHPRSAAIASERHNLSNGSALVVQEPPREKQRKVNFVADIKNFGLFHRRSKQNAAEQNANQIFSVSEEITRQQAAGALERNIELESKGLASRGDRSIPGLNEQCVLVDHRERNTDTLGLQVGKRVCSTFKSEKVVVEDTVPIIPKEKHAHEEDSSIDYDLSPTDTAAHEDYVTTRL
TRPC4 act – opens the mouse TRPC4 cation channel | Q9QUQ5 | hit rate 0.49% among 310,000 | HEK293 TRPC4beta/mu-opioid, Fluo4 calcium fluorescence; stronger effect = higher value | B-score at 10 µM | AID 2237;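 active = B-score above 5 SD of library B-scores, and initial fluorescence ratio not above library mean plus 5 SD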;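 note: positive B-score marks a calcium rise read as TRPC4 activation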
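System: HEK293 cells stably co-expressing mouse TRPC4beta and mu-opioid receptor; Schedule: Fluo4 dye loading 45 min at room temperature, 110 s recording; Detection: Fluo4 fluorescence, kinetic; Evaluation: B-scored integrated calcium fluorescence ratio; Controls: buffer (low) and maximal DAMGO (high).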
TRPC4 block – blocks the mouse TRPC4 cation channel. hit rate 0.39% among 300,000. B-score at 10 µM. Q9QUQ5. HEK293 TRPC4beta/mu-opioid, DAMGO-evoked Fluo4 calcium flux; stronger effect = lower value;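 active = B-score over 3 SD under the library average, no early fluorescence shift, positive overall ratio signal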
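Assay system: TRPC4beta/mu-opioid receptor HEK293 cell line; compound dosing: single concentration per test compound; detection: Fluo4 Ca2+ flux fluorescence; evaluation: per-well B score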
TRPC4 spec 2 – mouse TRPC4 off-target activity of TRPC6 inhibitors, second screen | shares compounds with TRPC6 inhibitor | inhibition, % at 10 µM | hit rate 42% among 920 | HEK293 TRPC4/MOR, membrane potential dye fluorescence; channel activated by saturating DAMGO dose;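 active = compounds whose fluorescence signal differed from control wells by over 3 SD, either direction, in both duplicate plates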
TRPC4 spec – mouse TRPC4 off-target activity of TRPC6 inhibitors; HEK293 TRPC4/mu-opioid, membrane potential fluorescence; hit rate 61% among 920; activity change, negative = inhibition, % at 10 µM; shares compounds with TRPC6 inhibitor;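 active = rise or fall in signal beyond 3 SD of buffer-only wells in both replicate plates, either sign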;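 note: integrated kinetic ratio of fluorescence range over baseline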
HEK293 MPD ctr 2-1 – second counter-screen for TRPC6 inhibitors: parental HEK293 cells | shares compounds with TRPC6 inhibitor | parental HEK293 membrane potential dye fluorescence; maximal acetylcholine challenge after compound addition | signal change vs control, % at 10 µM | hit rate 31% among 920 | AID 2779;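 active = membrane potential signal moving either way by over 3 SD of the maximum-effect control, in both duplicate plates, meaning non-specific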
HEK293 MPD ctr-1 – parental HEK293 nonspecific activity of TRPC6 inhibitors | shares compounds with TRPC6 inhibitor | parental HEK293 membrane potential dye fluorescence | membrane potential signal change, % at 10 µM | hit rate 60% among 920;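 active = membrane potential signal shifting up or down by more than 3 SD of buffer-only wells, on both duplicate plates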
HEK293 MPD ctr-2 – parental HEK293 nonspecific activity of TRPC6 modulators | shares compounds with TRPC6 inhibitor | membrane potential dye fluorescence | membrane potential signal change, % at 10 µM | hit rate 51% among 2,400 | AID 488924;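 active = membrane potential signal moves up or down beyond 5 SD from buffer-only wells, on both duplicate plates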
HEK293 MPD ctr 2-2 – parental HEK293 nonspecific activity of TRPC6 modulators, second screen; shares compounds with TRPC6 inhibitor; membrane potential dye fluorescence; after compound, maximal acetylcholine stimulation; inhibition, % at 10 µM; hit rate 14% among 2,400;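 active = membrane potential signal drops by more than 5 SD from the mean control signal, in both duplicate plates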;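 note: plate controls were acetylcholine ECmax control wells for no effect and buffer only wells for full effect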
TRPC4/MOR mod – selectivity of TRPC6 modulators against mouse TRPC4; shares compounds with TRPC6 inhibitor; HEK293 TRPC4/mu-opioid, membrane potential fluorescence; percent change from control (negative = decrease, positive = increase), % at 10 µM; hit rate 69% among 2,400;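 active = membrane potential signal moved up or down beyond 5 SD of buffer control wells, in both duplicate plates, actives on both sides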;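 note: plate controls were assay buffer wells for no effect and DAMGO maximal-effect wells for full effect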
TRPC4 ctr inh 2 – second selectivity test of TRPC6 modulators against mouse TRPC4; shares compounds with TRPC6 inhibitor; HEK293 TRPC4/mu-opioid, membrane potential dye fluorescence; stimulated with maximal-effect DAMGO; inhibition, % at 10 µM; hit rate 55% among 2,400; AID 488928;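 active = drop in membrane potential signal beyond 5 SD of the control wells in both duplicate plates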;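 note: TRPC4 counter screen for TRPC6 hits run under conditions tuned for TRPC6 not TRPC4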
TRPC6 inh conf – mouse TRPC6 inhibitor confirmation. shares compounds with TRPC6 inhibitor. HEK293-TRPC6, membrane potential dye, ACh-evoked depolarization. inhibition, % at 10 µM. hit rate 43% among 3,300. AID 488960;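 active = fluorescence ratio falls more than 5 SD below the full-stimulation control mean, in both duplicate runs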;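 note: integrated fluorescence ratio of peak minus minimum over baseline after agonist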
TRPC6 act confirm – confirmation of mouse TRPC6 activators | shares compounds with TRPC6 inhibitor | HEK293-TRPC6 membrane potential dye fluorescence, FDSS | activation, % at 10 µM | hit rate 11% among 2,800 | AID 488961;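 active = ratio signal rise beyond 5 SD above unstimulated control wells' mean, seen in both duplicate runs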;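 note: plate controls were buffer EC0 wells for no effect and acetylcholine ECmax response for full effect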
Active calls of the source: *; i = inactive; nt = no result shown. The list is not random: actives were taken first. Their share in the collection is about 2.3%.

SMILES | TRPC6 act | TRPC6 inhibitor | TRPC4 potent | TRPC4 act | TRPC4 block | HEK293 MPD ctr-2 | HEK293 MPD ctr 2-2 | TRPC4/MOR mod | TRPC4 ctr inh 2 | TRPC6 inh conf | TRPC6 act confirm | others
CC1=Nc2ccccc2/C1=C/c1sc(=N)n(-c2nccs2)c1O | 36* | i | i | i | i | 714%* | i | 110%* | i | i | 192%*
COc1ccc(-c2[nH]c3ccccc3c2SCCN)cc1 | i | -8.7* | i | i | i | nt | nt | nt | nt | 74%* | i | TRPC4 spec 2=45%*;TRPC4 spec=-16%*;HEK293 MPD ctr 2-1=i;HEK293 MPD ctr-1=-262%*
CCCCCCn1cc(C(=O)OCC)c(=O)c2cc(F)c(F)cc21 | i | -5.1* | i | i | -6* | i | i | i | 46%* | i | i
O=C(c1ccc(Cl)c(S(=O)(=O)Nc2ccc(F)cc2)c1)N1CCN(c2ccccn2)CC1 | i | -10* | i | i | i | nt | nt | nt | nt | i | i | TRPC4 spec 2=i;TRPC4 spec=9.5%*;HEK293 MPD ctr 2-1=i;HEK293 MPD ctr-1=4.3%*
CC1(C)CC(=O)C(C=NCCc2ccc(O)cc2)=C(O)C1 | i | i | i | i | i | nt | nt | nt | nt | nt | nt
Cc1c(C(=O)OCCN2CCCCC2)oc2ccccc12 | i | -8.6* | i | i | i | nt | nt | nt | nt | i | nt | TRPC4 spec 2=i;TRPC4 spec=10%*;HEK293 MPD ctr 2-1=i;HEK293 MPD ctr-1=15%*
Cc1cc(C)cc(N=Cc2[nH]c3ccc(Br)c(Cl)c3c2O)c1 | 36* | i | 11* | i | i | i | i | i | i | i | i
C/C(CC(=O)N(C(C)C)C(C)C)=N\NC(=O)COc1ccc(Br)cc1Br | i | i | i | i | i | nt | nt | nt | nt | nt | nt
Cc1ccc2nc(NCCc3ccccc3)c3nncn3c2c1 | i | i | i | i | i | nt | nt | nt | nt | nt | nt
CCOc1cc(C(=O)Nc2cccc(OCC(=O)N3CCOCC3)c2)cc(OCC)c1OCC | i | i | i | i | i | nt | nt | nt | nt | nt | nt
Cc1ccc(-c2nnn(CC(=O)N3CCN(c4ccccc4)CC3)n2)o1 | i | -5.3* | i | i | i | i | i | i | i | i | i
Cc1nn(-c2ccccc2)c2c1C(=O)N(Cc1ccccc1)C(=O)C(C)(C)C2 | i | i | i | i | i | nt | nt | nt | nt | nt | nt
CCOC(=O)Cn1c(=N)n(CCOc2ccc(Br)cc2)c2ccccc21 | i | -7.7* | i | i | i | nt | nt | nt | nt | 55%* | i | TRPC4 spec 2=44%*;TRPC4 spec=0.5%*;HEK293 MPD ctr 2-1=i;HEK293 MPD ctr-1=3.0%*
Cn1c(N2CCN(C(=O)NCc3ccccc3)CC2)nc2ccccc21 | i | i | i | i | i | nt | nt | nt | nt | nt | nt
CCN(CC)CCCNC(=O)CCC(=O)Nc1ccc2nc(N3CCCCC3)cc(C)c2c1 | i | i | i | i | i | nt | nt | nt | nt | nt | nt
COc1ccccc1CNC(=O)CS(=O)(=O)c1ccccc1 | i | i | i | i | i | nt | nt | nt | nt | nt | nt
CCOC(=O)c1cnc2ccc(OCC)cc2c1NCCN1CCOCC1 | i | -5.2* | i | i | i | i | i | i | 41%* | i | i
O=C(/C=C/c1ccccc1)NC(=S)NNC(=O)Cc1cccs1 | i | i | i | i | i | nt | nt | nt | nt | nt | nt
COC(=O)CSc1nc(-c2ccc(F)cc2)cc(C(F)(F)F)n1 | i | i | i | i | i | nt | nt | nt | nt | nt | nt
CCN(CCO)Cc1csc2ccc(C(C)(C)C)cc12 | i | i | i | i | i | nt | nt | nt | nt | nt | nt
CCOC(=O)c1cc2c(=O)n3ccccc3nc2n(CCCOC)c1=NC(=O)C(C)(C)C | i | -5.9* | i | i | i | -195%* | i | -27%* | 56%* | 50%* | i
O=C(Cc1ccc([N+](=O)[O-])cc1)Nc1ccc2c(c1)CCC2 | i | -5.2* | i | i | i | i | i | i | i | i | i
CCOC(=O)/C(=C/c1ccc(N2CCC(c3ccccc3)=N2)cc1)C(C)=O | 14* | i | i | i | i | 582%* | i | 51%* | i | i | 43%*
CC(NC(=O)/C(C#N)=C/c1ccc(C(=O)O)cc1)c1ccccc1 (configuration not stated) | i | i | i | i | i | nt | nt | nt | nt | nt | nt
COc1cc(/C=C/C(=O)OCC(=O)Nc2c(C)n(C)n(-c3ccccc3)c2=O)ccc1O | i | i | i | i | i | nt | nt | nt | nt | nt | nt
O=C(NC(Nc1nc2ccc([N+](=O)[O-])cc2s1)(C(F)(F)F)C(F)(F)F)c1cccnc1 | 15* | -8.2* | i | i | i | 388%* | 93%* | 92%* | 60%* | 77%* | 88%*
NCC(O)(c1ccc(Cl)cc1)c1ccc(Cl)cc1 | i | -6.3* | i | i | i | i | i | i | 40%* | i | i
Clc1ccc(Cl)c(OCCCCN2CCNCC2)c1 | i | -8.7* | 24* | i | i | nt | nt | nt | nt | i | i | TRPC4 spec 2=57%*;TRPC4 spec=-0.3%*;HEK293 MPD ctr 2-1=i;HEK293 MPD ctr-1=3.5%*
